GSK3A inh – blocks human GSK-3 alpha kinase; ADP-Glo luminescence, 60 min; inhibition, % at 10 µM; actives 0.1% (n = 320,000);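 active = more than half of replicates show inhibition above 20%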;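 note: GST-tagged GSK-3 alpha with peptide substrate and 25 µM ATP; 0% = DMSO neutral wells and 100% = GW8510 positive control wells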
A1 inh – inhibitors of the anti-apoptotic protein A1, read as caspase activation; MEF A1-2A-BIM cells, Caspase-Glo 3/7 luminescence, 3 h; percent of clofoctol response, vehicle zero; caspase activation, % (test concentration not listed); actives 0.066% (n = 330,000);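 active = over half of replicate activation scores above 10%, or exactly half above 10 with the replicate mean above 10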
procasp3 activ – procaspase-3 (human) activation | P42574 | recombinant procaspase-3 D3A, Ac-DEVD-pNA absorbance 405 nm | activation, % at 8.5 µM | actives 0.11% (n = 330,000) | AID 463141;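 active = activation above the mean of all tested compounds plus 3 SD, cut at about 21% in these data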;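 note: 0% = DMSO alone and 100% = DMSO wells spiked with extra 5 µM PC-3 D3A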
Target sequence (P42574 whole entry D9A/D28A/D175A): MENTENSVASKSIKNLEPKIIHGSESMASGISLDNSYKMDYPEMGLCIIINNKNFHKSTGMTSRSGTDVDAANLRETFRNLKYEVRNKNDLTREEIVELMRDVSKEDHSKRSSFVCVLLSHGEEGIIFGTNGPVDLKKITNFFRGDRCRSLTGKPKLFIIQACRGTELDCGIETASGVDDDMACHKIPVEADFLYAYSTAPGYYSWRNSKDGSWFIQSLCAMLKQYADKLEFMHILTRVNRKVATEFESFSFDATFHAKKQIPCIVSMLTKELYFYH
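Assay system – Procaspase-3 D3A mutant · Benchmarks – DMSO low control, extra-enzyme high control · Technique – 405 nm absorbance of p-nitroaniline, reads at 0 and 120 min · Doses – 8.5 µM nominal · Measure – % activation between DMSO and enzyme-spiked controls · Also added – Ac-DEVD-pNA chromogenic peptide substrate · Schedule – 1 h compound preincubation, 2 h substrate hydrolysis at 25 °C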
STK33 inh – blocks human STK33 kinase activity; actives 0.073% (n = 320,000); Q9BYT3; AID 2661; inhibition, % at 10 µM; purified STK33, MBP phosphorylation, ADP-Glo luminescence;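 active = inhibition at or above 25%, using the most active replicate where run in duplicate; inactive = inhibition below 25%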
proCasp7 act – counter-screen: procaspase-7 (human) activation; P55210; recombinant procaspase-7, Ac-DEVD-pNA absorbance 405 nm; D23A/D198A/D206A triple mutant, cannot self-cleave; scale: DMSO 0, 5 µM enzyme 100; activation, % at 8.5 µM; actives 0.093% (n = 330,000);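 active = percent activation above the screen-wide mean plus 3 SD, cut at about 25% in these data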
Target sequence (P55210 whole entry D23A/D198A/D206A): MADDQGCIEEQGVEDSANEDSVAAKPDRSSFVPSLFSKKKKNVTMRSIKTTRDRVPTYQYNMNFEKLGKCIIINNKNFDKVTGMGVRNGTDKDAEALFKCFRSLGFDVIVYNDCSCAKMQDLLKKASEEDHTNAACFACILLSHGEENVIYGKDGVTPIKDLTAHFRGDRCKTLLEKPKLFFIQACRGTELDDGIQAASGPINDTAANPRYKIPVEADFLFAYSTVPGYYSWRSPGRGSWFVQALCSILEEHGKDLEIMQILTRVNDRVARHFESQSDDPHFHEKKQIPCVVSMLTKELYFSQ
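System: Procaspase-7 triple mutant (PC-7 D3A); measure: % activation from two-timepoint absorbance difference, scaled to controls; times: 1 h compound preincubation, 2 h substrate cleavage, 25 °C; also added: Ac-DEVD-pNA substrate, 400 µM as added; measured by: Epi-absorbance of released pNA at 405 nm, two timepoints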
GSK3beta inhib – blocks human GSK3beta kinase activity; P49841; GST-GSK3beta kinase, ADP-Glo luminescence, 60 min; stronger effect = lower value; activity score (negative = inhibition), % at 10 µM; actives 0.038% (n = 300,000); AID 2097;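 active = more than half of replicate wells score below -50%, meaning over 50% inhibition versus plate controls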;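 note: 0% = median DMSO wells and -100% = median GW8510 positive control wells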
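Assay system: GST-tagged human GSK3beta kinase, cell-free; Input: 1.6 ng GSK3beta; Medium: Tris/MgCl2 kinase buffer; Timing: 60 min enzyme reaction, room temperature; Signal: ADP-Glo luminescence quantifying ADP generated by kinase; Evaluation: score relative to plate controls; Benchmarks: DMSO neutral wells and GW8510 at 20 µM as positive.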
procasp7 triplic – activates human procaspase-7, counter-screen for procaspase-3 activators | AID 488941 | shares compounds with procasp3 activ | 210 tested, under 10 active | activation, % at 8.5 µM | recombinant procaspase-7, Ac-DEVD-pNA absorbance; asp23/198/206-to-Ala mutant, cannot self-cleave;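 active = mean activation above a set limit taken from an earlier procaspase-7 screen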;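 note: 0% = DMSO wells and 100% = DMSO plus 5 µM procaspase-7 enzyme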
procasp3 conf – confirmation of human procaspase-3 activators. shares compounds with procasp3 activ. recombinant PC-3 D3A, Ac-DEVD-pNA absorbance 405 nm; 100% is higher-enzyme control. activation, % at 8.5 µM. actives 10% (n = 210). AID 488954;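 active = mean activation above a set limit carried over from the earlier primary screen, cut at about 22% in these data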
PC3 D3A act – counter-screen: procaspase-3 (human) activation; shares compounds with proCasp7 act; recombinant PC-3 D3A, Ac-DEVD-pNA absorbance 405 nm; aspartates 9, 28, 175 changed to alanine; 100% = enzyme control; activation, % at 8.5 µM; 290 tested, under 10 active; AID 493114;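 active = mean percent activation across triplicates above a set limit taken from the earlier primary procaspase-3 screen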;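 note: 0% = DMSO wells and 100% = DMSO wells with 5 µM added PC-3 D3A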
Procasp7 act – confirmation of dual procaspase activators: human procaspase-7 activation; shares compounds with proCasp7 act; recombinant procaspase-7, Ac-DEVD-pNA absorbance 405 nm; D23A/D198A/D206A mutant that cannot self-cleave; activation, % at 8.5 µM; 290 tested, under 10 active; AID 493115;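 active = mean activation above a set limit carried over from the earlier primary screen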;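 note: 0% = DMSO only and 100% = DMSO with added 5 µM PC-7 enzyme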
Active calls of the source: *; / = no result given. Hits are enriched below; roughly 0.38% of the tested compounds scored in any of these assays.

SMILES	GSK3A inh	A1 inh	procasp3 activ	STK33 inh	proCasp7 act	GSK3beta inhib	procasp7 triplic	procasp3 conf	others
Cc1ccc(NC(=O)COc2ccc(/C=N/NC(=O)CSCc3ccccc3)cc2)cc1	-2	0	0	-3	-4	-2	/	/
Cc1ccc(-c2cn(S(=O)(=O)c3cccc4nsnc34)nc2N)cc1	-1	1	23*	0	-2	-1	2	1
C=CCN(c1ccccc1)S(=O)(=O)c1cccc(C(=O)Oc2ccc3c(C)cc(=O)oc3c2)c1	0	0	21*	-2	21	-1	-7	-7
O=C1C2C(c3ccccc3)=NN(c3ccccc3)C2C(=O)N1c1ccccc1 (centres undefined)	1	0	23*	0	25	1	36*	47*
Cc1ccc(C(=O)CSc2nnc3n2CCCCC3)s1	0	-1	3	0	-5	/	/	/
O=C(CCC(=O)N(CC(=O)NC1CCCCC1)Cc1ccccc1)Nc1nccs1	-3	0	-8	-1	1	2	/	/
CCCCn1c(N)c(N(CC)C(=O)c2cccc(S(=O)(=O)N3CCN(C)CC3)c2)c(=O)[nH]c1=O	1	0	24*	-2	6	0	4	7
COc1ccc(-n2c(CCc3ccccc3)nnc2SCC(=O)NCc2ccccc2)cc1	-18	0	59*	-1	-4	-2	0	4
O=C(Nc1cc(S(=O)(=O)N2CCOCC2)ccc1N1CCOCC1)c1ccccc1F	-2	0	23*	0	-2	/	2	3
Cc1cccc(C2=NN(c3ccccc3)[C@@H](C(=O)N3CCOC3=O)[C@@H]2c2ccc(F)cc2)c1	/	/	-1	/	-6	/	/	/
COc1ccc2nc(Nc3nc4cc5c(cc4s3)OCO5)sc2c1	-3	-1	69*	1	7	1	-20	-14
Cc1ccccc1N1CCN(C2CCCN(C(=O)CCC(F)(F)F)C2)CC1 (centres undefined)	/	0	4	/	-12	1	/	/
CCN1C(=O)N/C(=C/c2ccc(Sc3ccc(C)cc3)o2)C1=O	-3	1	38*	-2	71*	-17	/	/	PC3 D3A act=-26;Procasp7 act=-26
O=[N+]([O-])c1ccc(N2N=C(c3ccccc3)CC2c2ccccc2O)cc1 (centres undefined)	0	0	/	-1	/	-2	/	/
CC(C)(C)c1ccc(C(=O)N2CCCC2c2cccs2)cc1 (centres undefined)	-1	1	-5	-1	7	-2	/	/
CC(C)(NC(=O)c1ccccc1)c1nc2ccccc2s1	-1	0	-17	0	-21	-1	/	/
CCc1cc2c3c(c(=O)oc2cc1OC(C)C(=O)O)CCCC3 (centres undefined)	-2	0	5	0	3	0	/	/
COc1ccc(N2C(=O)CC(Cc3ccc(Br)cc3)C2=O)cc1 (centres undefined)	0	0	-6	-1	8	6	/	/
CN1/C(=C/C(=O)c2ccc(Cl)cc2)Sc2cc3c(cc21)OCO3	0	0	40*	-2	11	-1	-13	2
O=C(CSc1nnc(CCc2ccccc2)n1-c1ccc(Cl)cc1)NCc1ccccc1	1	0	14	-1	4	1	/	/
Cc1ccc(S(=O)(=O)Oc2ccc(/C=C(/NC(=O)c3ccccc3)C(=O)O)cc2)cc1	3	0	57*	-2	0	0	3	4
O=C(N/N=C\c1c(O)ccc2ccccc12)c1ccc(O)cc1	-3	1	21*	3	3	2	-14	-15
CCC(=O)Nc1c(S(=O)(=O)c2ccccc2)c2nc3ccccc3nc2n1C(C)c1ccccc1 (centres undefined)	4	0	6	5	-23	-3	/	/
O=C1OCCN1C(=O)[C@H]1[C@H](c2ccc(Cl)cc2)C(c2ccc(F)cc2)=NN1c1ccc(Br)cc1	/	/	27*	/	16	/	-23	-13
CCC(=O)Nc1c(S(=O)(=O)c2ccc(C)cc2)c2nc3ccccc3nc2n1C(C)c1ccccc1 (centres undefined)	0	-1	26*	0	6	8	-22	-14
SMILES	GSK3A inh	A1 inh	procasp3 activ	STK33 inh	proCasp7 act	GSK3beta inhib	procasp7 triplic	procasp3 conf	others
C=CCSc1nnc(-c2cccc3ccccc23)o1	/	/	0	/	-5	/	/	/
Cc1cccn2c(=O)c3cc(C(=O)NCCc4ccccc4)sc3nc12	-6	0	31*	-2	5	3	-19	-14
CCOC(=O)c1c(C)nc2sc(C(=O)Nc3ccccc3)c(N)c2c1-c1ccc(OC)cc1	3	1	-11	-1	-6	0	/	/
COc1ccc2cc(S(=O)(=O)NCCCN3CCOCC3)ccc2c1	8	0	22*	1	-4	3	2	6
O=C(CSc1nnc(NC(=O)C2CC(=O)N(c3ccc(F)cc3)C2)s1)NCc1ccco1 (centres undefined)	0	1	-7	-2	-21	3	/	/
CSCC[C@H](NC(=O)[C@@H]1Cc2ccccc2CN1)C(=O)Nc1ccc2c(c1)OCO2	-10	0	4	-1	-3	1	/	/
COc1ccc(C(=O)N/N=C/c2ccc(N(C)c3ccccc3)cc2)cc1	-1	2	41*	-1	44*	-1	/	/	PC3 D3A act=-28;Procasp7 act=-37
Cc1cc(C)c(C(=O)N2CCCC(Nc3ccc(C)c(C)c3)C2)o1 (centres undefined)	-1	0	7	0	-7	1	/	/
CCN1C(=O)N/C(=C/c2ccc(C)o2)C1=O	0	0	-12	1	-18	0	/	/
Cc1cc(C)n(CCOc2ccc(Br)cc2)n1	-2	0	0	-1	-1	-1	/	/
COC(=O)c1ccc(CNC(=O)[C@@H]2CCCN2S(=O)(=O)c2ccccc2F)cc1	-2	1	8	-2	26*	/	/	/	PC3 D3A act=3;Procasp7 act=1

Bioassay records (PubChem)
